# Measurements from different studies.
SMILES,system,setting,measurement,result
C[C@H]1O[C@@H](O[C@H]2[C@@H](O)C[C@H](O[C@H]3[C@@H](O)C[C@H](O[C@H]4CC[C@@]5(C)[C@H](CC[C@@H]6[C@@H]5C[C@@H](O)[C@]5(C)[C@@H](C7=CC(=O)OC7)CC[C@]65O)C4)O[C@@H]3C)O[C@@H]2C)C[C@H](O)[C@@H]1O,Caco-2,"5 µM, 1 h",efflux ratio,6.6
COc1cc(C(=O)NC2CCN(C)CC2)c(F)cc1Nc1ncc(C(F)(F)F)c(Oc2cccc3c2C(=O)N(C)C3)n1,"human, plasma","oral, 200 mg, multiple doses, once daily, steady state, patients",Cmax,2580 nM
COc1ccc(C(O)COc2ccc(-c3csc(-c4ccc(OCC(O)c5ccc(OC)c(OC)c5)cc4)n3)cc2)cc1OC (stereo not shown),"C57BL/6 mouse, plasma","oral, 30 mg/kg",Tmax,60 min
Cc1nc2ccc(F)cc2n1-c1nc(N)c(F)c(Nc2ccc(C(F)(F)F)cc2)n1,"cynomolgus monkey, plasma","oral, 2 mg/kg",bioavailability,66%
C=CC(=O)N1CC2CC(n3nc(-c4ccc(C(=O)Nc5ccccn5)cc4)c4c(N)ncnc43)CC2C1 (stereo not shown),"SCID mouse, plasma","oral, 5 mg/kg",Tmax,60 min
CC=Cc1ccc(O)c(OC)c1,"mouse, brain","intranasal, 100 mg/kg",Tmax,5 min
CC(C)(O)c1cn(-c2ccc(-c3cccc(S(C)(=O)=O)c3)cc2)c(C(C)(C)c2ccccc2Cl)n1,"male cynomolgus monkey, plasma","intravenous, 1 mg/kg, single dose",Vd,1.3 L/kg
Nc1cc(N2CCCCC2)nc(N)[n+]1[O-],Caco-2,"10 µM, 2 h, pH 7.4",efflux ratio,1.72
CC(C)(C)c1ccc(O)c(CN(Cc2cc(C(C)(C)C)ccc2O)C2CCC(NC(N)=O)CC2)c1 (stereo not shown),"male C57BL/6 mouse, plasma","intraperitoneal, 10 mg/kg, single dose",Tmax,15 min
CC(C)(O)c1cn(-c2ccc(-c3cc(F)c(CO)c(S(C)(=O)=O)c3)cc2F)c(C(C)(C)c2c(Cl)cccc2Cl)n1,"male cynomolgus monkey, plasma","intravenous, 1 mg/kg, single dose",Vd,2.9 L/kg
CO[C@H]1CC[C@H](N2C(=O)CNc3ncc(-c4ccc(C(C)(C)O)nc4)nc32)CC1,"human, plasma","oral, 30 mg, multiple doses, patients",Cmax,293 ng/mL
CC(C)(O)c1cn(-c2ccc(-c3cc(F)c(CO)c(S(C)(=O)=O)c3)cc2)c(C(C)(C)c2cccc(F)c2Cl)n1,"male cynomolgus monkey, plasma","intravenous, 1 mg/kg, single dose",Vd,3.2 L/kg
CCc1nc2c(C)cc(N3CCN(CC(=O)N4CC(O)C4)CC3)cn2c1N(C)c1nc(-c2ccc(F)cc2)c(C#N)s1,"human, plasma","intravenous, 0.1 mg, single dose, fasted, healthy volunteers",Cmax,9.37 ng/mL
